The values below come from ChEMBL document CHEMBL1121854, “New antiarrhythmic agents. 5. alpha-Aminoaceto-2,6-xylidides with functionalized amide alkyl substituents” (J Med Chem, 1981).

Each structure is given as a SMILES string.

Broadly, the ED50 is the midpoint of the dose-response relation. Lower therefore signals greater potency.

Series [1] concerns Mus musculus. As to the kind of experiment: Acute CNS toxicity against arrhythmogenic effects of chloroform in mice after sc administration. In kind it is functional. As to conditions: Central nervous system.
Series [2] is described as follows: Therapeutic index is defined as the ratio of ED50(ataxia)/ED50(protection). The following applies: read-out: Therapeutic index. The method in brief: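 Ratio of ED50 for ataxia to ED50 for protection against chloroform-induced ventricular tachycardia in mice. Both ED50 values were derived by Berkson's logit chi-square method from percent responders across dose groups.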

Series [3] deals with Mus musculus. The series is described as follows: Antiarrhythmic activity against arrhythmogenic effects of chloroform in mice after sc administration. The following applies: Heart. In kind it is functional. The method in brief:
(§1)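 At 20 min they were exposed to chloroform until respiratory arrest, then given a thoracotomy. Leads I and II plus an epicardial ECG were recorded for 30–40 s. Tachycardia was defined as ≥5 s with a ventricular rate >520 beats/min; absence meant protection.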

Series [4] relates to Ovis aries. As to the kind of experiment: Duration of spinal anesthesia at the weight support was measured in sheep at dose.40(mg/kg). The format is functional. The method in brief:
(§2)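 Sterile solutions held 20 mg/mL base (2%) and 50 mg/mL glucose, made from the salts and adjusted to pH 6.1–6.5 with dilute NaOH. 2 mL was injected intrathecally in sheep. Onset of block was recorded at the anal region and hind-limb digits. Duration of pain block at both sites and of loss of weight support was noted. 5% glucose served as vehicle control.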

Series [5] relates to Mus musculus. As to the kind of experiment: Antiarrhythmic activity against arrhythmogenic effects of chloroform in mice after sc administration. In kind it is functional. As to conditions: Heart. The method in brief:
as §1

The test system of series [6] is Mus musculus. The series is described as follows: Acute CNS toxicity against arrhythmogenic effects of chloroform in mice after sc administration. The format is functional. As to conditions: Central nervous system.
Series [7] relates to Ovis aries. As to the kind of experiment: Duration of spinal anesthesia at the digits of the hind limbs was measured in sheep at dose.40(mg/kg). The format is functional, Hindlimb. The method in brief: as §2
For series [8], the system named is Ovis aries. The series is described as follows: Duration of spinal anesthesia at the anal region was measured in sheep at dose.40(mg/kg). The format is functional. The method in brief:
as §2

Series [9] concerns Ovis aries. The series is described as follows: Onset of spinal anesthesia at the anal region was measured in sheep at dose 40(mg/kg). The format is functional. The method in brief: as §2
For series [10], the system named is Ovis aries. As to the kind of experiment: Onset of spinal anesthesia at the digits of the hind limbs was measured in sheep at dose 40(mg/kg). The format is functional, Hindlimb. The method in brief:
as §2

Series [11] concerns Ovis aries. The series is described as follows: Onset of spinal anesthesia at the anal region was measured in sheep at dose 40(mg/kg); 5-50. The format is functional. The method in brief:
as §2

Series [12] relates to Ovis aries. The series is described as follows: Onset of spinal anesthesia at the digits of the hind limbs was measured in sheep at dose 40 (mg/kg); 5-50.
Series [13] relates to Ovis aries. The series is described as follows: Duration of spinal anesthesia at the digits of the hind limbs was measured in sheep at dose. 40 mg/kg; 0-140. The format is functional, Hindlimb. The method in brief:
as §2

The subject of series [14] is Ovis aries. As to the kind of experiment: Duration of spinal anesthesia at the anal region was measured in sheep at dose. 40 mg/kg; 50-300. The format is functional. The method in brief:
as §2

The subject of series [15] is Ovis aries. The series is described as follows: Duration of spinal anesthesia at the weight support was measured in sheep at dose. 40 mg/kg; 0-165. In kind it is functional. The method in brief: as §2
Series [16] relates to Ovis aries. As to the kind of experiment: Duration of spinal anesthesia at the weight support was measured in sheep at dose 40(mg/kg). In kind it is functional. The method in brief:
as §2

Series [17] concerns Ovis aries. As to the kind of experiment: Duration of spinal anesthesia at the anal region was measured in sheep at dose 40(mg/kg). The format is functional. The method in brief: as §2
For series [18], the system named is Ovis aries. The series is described as follows: Duration of spinal anesthesia at the digits of the hind limbs was measured in sheep at dose 40(mg/kg). The format is functional, Hindlimb. The method in brief:
as §2

Series [19] concerns Ovis aries. The series is described as follows: Onset of spinal anesthesia at the digits of the hind limbs was measured in sheep at dose 30(mg/kg). In kind it is functional, Hindlimb.
Series [20] concerns Ovis aries. As to the kind of experiment: Onset of spinal anesthesia at the anal region was measured in sheep at dose 30(mg/kg). The format is functional.
For series [21], the system named is Ovis aries. As to the kind of experiment: Onset of spinal anesthesia at the anal region was measured in sheep at dose 10(mg/kg). The format is functional.
Series [22] has as its system Ovis aries. The series is described as follows: Duration of spinal anesthesia at the weight support was measured in sheep at dose 10(mg/kg). In kind it is functional.
Series [23] relates to Ovis aries. The series is described as follows: Onset of spinal anesthesia at the digits of the hind limbs was measured in sheep at dose 10 (mg/kg). In kind it is functional, Hindlimb.
For series [24], the system named is Ovis aries. As to the kind of experiment: Duration of spinal anesthesia at the digits of the hind limbs was measured in sheep at dose 10(mg/kg). The format is functional, Hindlimb.
The test system of series [25] is Ovis aries. As to the kind of experiment: Duration of spinal anesthesia at the anal region was measured in sheep at dose 10(mg/kg). In kind it is functional.

Regarding `CCOCCN(C(=O)CN(CC)CC)c1c(C)cccc1C`, the ED50 in the series with Mus musculus [1] turned out to be 80 µmol/kg; in the series with Mus musculus [3] it was 60 µmol/kg. Besides, the selectivity ratio in series [2] turned out to be 1.3.
For the compound `Cc1cccc(C)c1N(CCN)C(=O)CN`, the ED50 is 1050 µmol/kg in the series with Mus musculus [1] and 390 µmol/kg with Mus musculus [3]. For the same compound, in series [2], the selectivity ratio was found to be 2.7.
In the case of `CCN(CC)CCN(C(=O)CN(CC)CC)c1c(C)cccc1C`, the Duration of block in the series with Ovis aries [4], in the series with Ovis aries [7] and in the series with Ovis aries [8] was 0 min throughout. Moreover, the figures for the ED50 with Mus musculus [5] and in the series on Mus musculus [6] were 460 µmol/kg and 600 µmol/kg, respectively. In series [2], the selectivity ratio stood at 1.3.
Turning to `CCN(CC)CC(=O)N(CCN)c1c(C)cccc1C`, the results for the Onset of block in the series on Ovis aries [9] and with Ovis aries [10] were 5 min and 15 min, respectively. The figures for the Duration of block in the series with Ovis aries [4], in the series with Ovis aries [7] and in the series with Ovis aries [8] were 195 min, 132 min and 270 min, respectively. For the same compound, the ED50 worked out at 560 µmol/kg in the series on Mus musculus [1] and 120 µmol/kg in the series on Mus musculus [3]. Further, the selectivity ratio in series [2] was determined as 4.7.
On to `Cc1cccc(C)c1N(CCO)C(=O)CN`, for which the ED50 with Mus musculus [5] was 1260 µmol/kg; in the series with Mus musculus [6], 1080 µmol/kg. Moreover, the selectivity ratio in series [2] turned out to be 0.9.
For `CCN(CC)CC(=O)N(CCO)c1c(C)cccc1C`, the figures for the 50% effective dose (ED50) in the series on Mus musculus [1] and in the series on Mus musculus [3] were 490 µmol/kg and 180 µmol/kg, respectively. For the same compound, in series [2], the selectivity ratio is 2.7.
In the same order, the values of `CCCN(C(=O)CN(CC)CC)c1c(C)cccc1C` are 150 µmol/kg, 170 µmol/kg and 0.9.
Turning to `CCN(CC)CCN(C(=O)CN)c1c(C)cccc1C`, the Onset of block in the series with Ovis aries [11] and in the series on Ovis aries [12] was 19 min in each case. Also, the Duration of block worked out at 0 min with Ovis aries [13], 50 min with Ovis aries [14] and 0 min in the series on Ovis aries [15]. Also, the figures for the ED50 in the series with Mus musculus [1] and in the series on Mus musculus [3] were 1130 µmol/kg and 690 µmol/kg, respectively. Moreover, the selectivity ratio in series [2] is 1.6.
Regarding `CCN(CC)CCN(C(=O)CN1C(=O)c2ccccc2C1=O)c1c(C)cccc1C`, the ED50 in the series on Mus musculus [5] and in the series with Mus musculus [6] was 10 µmol/kg in each case. For the same compound, the selectivity ratio in series [2] is 1.
`CCN(CC)CC(=O)N(CC)c1c(C)cccc1C`: the ED50 in the series on Mus musculus [1] amounted to 210 µmol/kg; in the series with Mus musculus [3] it was 140 µmol/kg. For the same compound, in [2], the selectivity ratio was 1.5.
On to `CCOCCN(C(=O)CN)c1c(C)cccc1C`, for which the ED50 in the series with Mus musculus [1] turned out to be 170 µmol/kg; with Mus musculus [3], 190 µmol/kg. Further, in series [2], the selectivity ratio stood at 0.9.
Take `OC[C@H]1OC(O)[C@H](O)[C@@H](O)[C@@H]1O` (some centres undefined) [DEXTROSE]: the Duration of block in the series on Ovis aries [16], with Ovis aries [17] and in the series with Ovis aries [18] was 0 min throughout.
For `Cc1cccc(C)c1NC(=O)CN` [GLYCINEXYLIDIDE], the results for the ED50 in the series on Mus musculus [5] and in the series with Mus musculus [6] were 840 µmol/kg and 620 µmol/kg, respectively. Besides, the selectivity ratio in [2] came out at 0.7.
As for `CCN(CC)CC(=O)Nc1c(C)cccc1C` [LIDOCAINE], the 50% effective dose (ED50) in the series on Mus musculus [5] was determined as 210 µmol/kg; in the series with Mus musculus [6], 180 µmol/kg. Also, the Onset of block in the series with Ovis aries [19] stood at 1.4 min; in the series on Ovis aries [20], 1 min.
Turning to `CCCCNc1ccc(C(=O)OCCN(C)C)cc1` [TETRACAINE], the values for the Onset of block with Ovis aries [21] and in the series on Ovis aries [23] were 1.13 min and 1.2 min, respectively. For the same compound, the Duration of block was 458 min in the series on Ovis aries [22], 285 min in the series on Ovis aries [24] and 302 min with Ovis aries [25].
As for `Cc1cccc(C)c1NC(=O)C(C)N` (centres undefined) [TOCAINIDE], the ED50 in the series on Mus musculus [5] turned out to be 550 µmol/kg; in the series with Mus musculus [6], 760 µmol/kg. Besides, the selectivity ratio in series [2] amounted to 1.4.
